Reference: ChEMBL document CHEMBL4024769, “Synthesis and Investigation of Photophysical and Biological Properties of Novel S-Containing Bacteriopurpurinimides” (J Med Chem, 2017)
Calls of active or inactive are those of the source. No cut-off for these calls is given here.

Legend:
[1] = Pro-oxidant activity in 1% cremophor EL or rose Bengal assessed as singlet oxygen radical generation by measuring photo-induced fading of 4-nitroso-N,N-dimethylaniline at 3.4 uM in presence of laser radiation and histidine measured every 5 to 10 mins in presence of singlet oxygen quencher NaN3 by absorption spectroscopy; type: functional
[2] = Drug uptake in tumor of F1 mouse implanted with mouse S37 cells assessed as normalized fluorescence units at 2.5 mg/kg, iv measured after 30 mins in presence of He-Ne laser radiation by local fluorescence spectroscopic analysis; type: ADME, organism-based, Neoplasm; settings: in vivo, 0.5 h
Outline: (§1)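 S37 sarcoma-bearing immunocompetent F1 mice (18−22 g) given PS 2.5 mg/kg iv. Animals sacrificed at 0.25, 0.5, 2, 4 and 24 h, with three animals per time point. Skin, tumor and organ samples were read ex vivo by contact local fluorescence spectroscopy under He−Ne 632.8 nm excitation. Integrated 640−900 nm emission was normalized to the backscattered laser signal to give FN.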

[3] = Phototoxicity against mouse S37 cells implanted in F1 mouse assessed as tumor growth inhibition at 5 mg/kg, iv preincubated for 30 mins with subsequent 150 J/cm2 irradiation measured on day 8 post irradiation relative to control; type: functional; settings: S37, light or radiation study, read-out: TGI
Outline: (§2)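 S37 sarcoma mice treated on day 7 of tumor growth with compound iv; tumors 140–160 mm3 beforehand, droperidol 0.25 mg ip as anesthetic. LED irradiation at 800 ± 21 nm, 100 mW/cm2, 150 J/cm2, given 15 or 30 min after dosing. Controls got iv 0.9% NaCl. Volume = d1×d2×d3×0.52; TGI = […]×100%.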

[4] = (§3) Phototoxicity against rat Sarcoma M1 cells implanted in rat assessed as volume of tumor parenchyma at 2.5 mg/kg, ip administered as single dose on day 11 after inoculation followed by 300 J/cm2 irradiation after 2.5 to 3 hrs measured on day 12 post photodynamic therapy by hematoxylin and eosin staining based assay (reference value: 56 +/- 3%); type: functional
Outline: (§4)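 Rat M1 sarcoma was implanted subcutaneously in the left thigh, with randomisation on day 10. A single 2.5 mg/kg ip dose was given on day 11, then 810 nm laser (0.51 W/cm2, 300 J/cm2, 10 min) after 2.5−3 h. Tumours were sectioned on days 1, 3 and 12 after PDT (controls days 12, 14, 23), five animals per point. Parenchyma and necrotic zone volumes were estimated on hematoxylin and eosin staining.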

Sarcoma M1 [5] = assay: (§5) Phototoxicity against rat Sarcoma M1 cells implanted in rat assessed as damage to tumor nodes at 2.5 mg/kg, ip administered as single dose on day 11 post inoculation followed by 300 J/cm2 irradiation after 2.5 to 3 hrs measured on day 2 post photodynamic therapy by hematoxylin and eosin staining based assay; type: functional, organism-based
Sarcoma M1 [6] = assay: as §5, with “coagulative” for “damage to”, “necrosis” for “nodes”; type: functional, organism-based
[7] = Phototoxicity against rat Sarcoma M1 cells implanted in rat assessed as mitotic index at 2.5 mg/kg, ip administered as single dose on day 11 after inoculation followed by 300 J/cm2 irradiation after 2.5 to 3 hrs measured on day 1 post photodynamic therapy (reference value: 1.9 +/- 0.2 %); type: functional
Outline: (§6)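 Rats with M1 sarcoma implanted subcutaneously in the left thigh were randomized on day 10, 25 per group. Single ip dose of 2.5 mg/kg on day 11; laser irradiation 2.5–3 h later at 810 nm, 0.51 W/cm2, 300 J/cm2, 10 min over a 1.5 cm field. Five rats sampled per time point for H&E histology, PCNA immunohistochemistry (1:200) and tumor volume. Untreated controls; Student's test, p < 0.05.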

[8] = Phototoxicity against rat Sarcoma M1 cells implanted in rat assessed as apoptotic index at 2.5 mg/kg, ip administered as single dose on day 11 after inoculation followed by 300 J/cm2 irradiation after 2.5 to 3 hrs measured on day 3 post photodynamic therapy (reference value: 0.31 +/- 0.02%); type: functional; outline: as §6
[9] = as §3, with “3” for “12”, “70” for “56”, “4%)” for “3%)”; type: functional; outline: as §4
[10] = Phototoxicity against rat Sarcoma M1 cells implanted in rat assessed as tumor volume at 2.5 mg/kg, ip administered as single dose on day 11 after inoculation followed by 300 J/cm2 irradiation after 2.5 to 3 hrs measured on day 1 post photodynamic therapy (reference value: 1.22 +/- 0.18 mm3); type: functional; outline: as §6
[11] = Phototoxicity against rat Sarcoma M1 cells implanted in rat assessed as apoptotic index at 2.5 mg/kg, ip administered as single dose on day 11 after inoculation followed by 300 J/cm2 irradiation after 2.5 to 3 hrs measured on day 12 post photodynamic therapy (reference value: 0.37 +/- 0.06%); type: functional; outline: as §6
[12] = Drug uptake in skin tumor of F1 mouse implanted with mouse S37 cells assessed as normalized fluorescence at 2.5 mg/kg, iv measured after 30 mins post injection in presence of He-Ne laser radiation by local fluorescence spectroscopic analysis; type: ADME, organism-based; settings: in vivo, 0.5 h; outline: as §1
[13] = Phototoxicity against mouse S37 cells implanted in F1 mouse assessed as tumor growth inhibition at 5 mg/kg, iv preincubated for 30 mins with subsequent 150 J/cm2 irradiation measured on day 18 post irradiation relative to control; type: functional; settings: S37, light or radiation study, read-out: TGI; outline: as §2
[14] = Phototoxicity against mouse S37 cells implanted in F1 mouse assessed as tumor growth inhibition at 5 mg/kg, iv preincubated for 30 mins with subsequent 150 J/cm2 irradiation measured on day 11 post irradiation relative to control; type: functional; settings: S37, light or radiation study, read-out: TGI; outline: as §2
[15] = Phototoxicity against rat Sarcoma M1 cells implanted in rat assessed as volume of tumor necrotic zones at 2.5 mg/kg, ip administered as single dose on day 11 after inoculation followed by 300 J/cm2 irradiation after 2.5 to 3 hrs measured on day 12 post photodynamic therapy (reference value: 44 +/- 3%); type: functional; outline: as §4
[16] = Phototoxicity against rat Sarcoma M1 cells implanted in rat assessed as tumor volume at 2.5 mg/kg, ip administered as single dose on day 11 after inoculation followed by 300 J/cm2 irradiation after 2.5 to 3 hrs measured on day 3 post photodynamic therapy (reference value: 1.6 +/- 0.3 mm3); type: functional; outline: as §6
[17] = Phototoxicity against mouse S37 cells implanted in F1 mouse assessed as tumor growth inhibition at 5 mg/kg, iv preincubated for 15 mins with subsequent 150 J/cm2 irradiation measured on day 15 post irradiation relative to control; type: functional; settings: S37, light or radiation study, read-out: TGI; outline: as §2
[18] = Phototoxicity against mouse S37 cells implanted in F1 mouse assessed as tumor growth inhibition at 5 mg/kg, iv preincubated for 15 mins with subsequent 150 J/cm2 irradiation measured on day 11 post irradiation relative to control; type: functional; settings: S37, light or radiation study, read-out: TGI; outline: as §2
[19] = Phototoxicity against mouse S37 cells implanted in F1 mouse assessed as tumor growth inhibition at 5 mg/kg, iv preincubated for 15 mins with subsequent 150 J/cm2 irradiation measured on day 20 post irradiation relative to control; type: functional; settings: S37, light or radiation study, read-out: TGI; outline: as §2
[20] = Phototoxicity against mouse S37 cells assessed as cell growth inhibition preincubated for 6 hrs with subsequent 10 J/cm2 irradiation followed by incubation in absence of compound for 24 hrs by MTT assay; type: functional; settings: S37, light or radiation study
Outline: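 S37 cells treated with 0.05–28 μM compound added 24 h after plating. After 0.25–6 h incubation, cells were irradiated with a halogen lamp through a KS-19 filter (720 nm) at 21.0 ± 1.0 mW/cm2, 10 J/cm2, with or without removing the compound. MTT read 24 h later; 50% growth inhibition taken as the value, mean of three tests.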

Compound | Activity [1] | Flu intensity [2] [RU] | inhibition in vivo at 5 mg/kg [3] [%] | Activity [4] [%] | Activity (Sarcoma M1 [5]) | Activity (Sarcoma M1 [6]) | Activity [7] [%] | Activity [8] [%] | Activity [9] [%] | Activity [10] [mm3] | Activity [11] [%] | Flu intensity [12] [RU] | inhibition in vivo at 5 mg/kg [13] [%] | inhibition in vivo at 5 mg/kg [14] [%] | Activity [15] [%] | Activity [16] [mm3] | inhibition in vivo at 5 mg/kg [17] [%] | inhibition in vivo at 5 mg/kg [18] [%] | inhibition in vivo at 5 mg/kg [19] [%] | CC50 [20] [µM]
CCCO/N=C(\C)c1c(C)c2cc3nc(c4c5[nH]c(cc6nc(cc1[nH]2)[C@@H](C)[C@@H]6CC)c(C)c5C(=O)N(OCCC)C4=O)[C@H](CCC(=O)NCCSSCCNC(=O)CC[C@@H]1c2nc(cc4[nH]c(cc5nc(cc6[nH]c7c2C(=O)N(OCCC)C(=O)c7c6C)[C@H](CC)[C@H]5C)c(/C(C)=N/OCCC)c4C)[C@H]1C)[C@H]3C | inactive | 4 | 100 | 30 | Active | Active | 1.2 | 0.43 | 23 | 1.13 | 0.42 | 2.2 | 100 | 100 | 71 | 0.59 |  |  |  | 
CCCO/N=C(\C)c1c(C)c2cc3nc(c4c5[nH]c(cc6nc(cc1[nH]2)[C@H](C)[C@H]6CC)c(C)c5C(=O)N(OCCC)C4=O)[C@@H](CCC(=O)OC)[C@@H]3C |  |  |  |  |  |  |  |  |  |  |  |  |  |  |  |  | 100 | 100 | 100 | 0.11
